The subject of assay [1] is RAW264.7. The assay is described as follows: Inhibition of LPS-induced nitric oxide production in mouse RAW264.7 cells by Griess method. Type of assay: functional, cell-based. Put shortly: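 RAW 264.7 murine macrophages were grown in DMEM with 10% FBS, penicillin and streptomycin at 37 °C under 5% CO2, then stimulated with LPS for 24 h. Nitrite in the medium was measured by Griess reaction (sulfanilamide/naphthylethylenediamine, 10 min at room temperature, A550) against a NaNO2 standard curve. IC50 is the concentration giving a 50% decrease in NO; values are the mean of four independent experiments.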

Assay [2] concerns RAW264.7. The assay is described as follows: Cytotoxicity against LPS-stimulated mouse RAW264.7 cells by Griess method. Type of assay: cell-based. Background: The Griess reaction detects nitrite, a stable product of nitric oxide.

Molecules are shown by their SMILES.

A word on the IC50: it is the midpoint of a concentration-inhibition curve. Low values mean higher potency, high ones lower potency.

Take `C[C@H]1[C@H](C)CC[C@]2(C(=O)O)CC[C@]3(C)C(=CC[C@@H]4[C@@]5(C)CC[C@H](O[C@@H]6O[C@H](CO)[C@@H](O)[C@H](O)[C@H]6O)[C@@](C)(CO)[C@@H]5CC[C@]43C)[C@H]12`: the IC50 turned out to be 22.1 µM in the assay on RAW264.7 [1] and 126 µM in the assay on RAW264.7 [2].
Taken in the same sequence, the figures for `C[C@H]1[C@H](C)CC[C@]2(C(=O)O)CC[C@]3(C)C(=CC[C@@H]4[C@@]5(C)CC[C@H](O[C@@H]6OC[C@H](O)[C@H](O)[C@H]6O)[C@@](C)(CO)[C@@H]5CC[C@]43C)[C@H]12` were 47.9 µM and 124 µM.
Taken in the same sequence, the figures for `C[C@H]1[C@H](C)CC[C@]2(C(=O)O)CC[C@]3(C)C(=CC[C@@H]4[C@@]5(C)CC[C@H](O)[C@@](C)(CO)[C@@H]5CC[C@]43C)[C@H]12` were 2.6 µM and 11 µM.
Taken in the same sequence, the figures for `CC(=N)NCCCC[C@H](N)C(=O)O` [L-NIL] were 18.6 µM and above 200 µM.
Turning to `C[C@H]1[C@H](C)CC[C@]2(C(=O)O)CC[C@]3(C)C(=CC[C@@H]4[C@@]5(C)CC[C@H](O)C(C)(C)[C@@H]5CC[C@]43C)[C@H]12` [URSOLIC ACID], the IC50 came out at 46.9 µM with RAW264.7 [1] and 58.5 µM in the assay on RAW264.7 [2].
